Only a selection was taken, and hits are over-represented in it overall.
ALR H2O2 inh = inhibitors of human ALR sulfhydryl oxidase, primary screen, biochemical, H2O2 detection, HRP-luminol luminescence, single point | 290,000 compounds, 3.8% hits | purified ALR, DTT oxidation | inhibition, % (concentration not given with the values) | AID 485317, 2010 | FAD-linked sulfhydryl oxidase ALR (Homo sapiens), P55789;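 active = mean replicate inhibition above about 79%, with every replicate also reaching it, limit read from the data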
Target sequence (P55789 whole entry, looked up): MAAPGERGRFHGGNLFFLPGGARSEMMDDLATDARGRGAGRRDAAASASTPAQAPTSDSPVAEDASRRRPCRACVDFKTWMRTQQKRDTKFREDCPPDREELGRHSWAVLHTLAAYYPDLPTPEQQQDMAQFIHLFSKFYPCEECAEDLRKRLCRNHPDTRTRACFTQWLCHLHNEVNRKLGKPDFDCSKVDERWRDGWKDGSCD
T cell HTS = modulators of CD8 T cell-vesicle binding, primary screen, mouse 2C CD8+ T cells, flow cytometry. 2C CD8+ T cell-vesicle binding; active compounds read low. response (vesicle binding), % at 7 µM. 330,000 compounds, 0.068% hits;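 active = response, share of CD8 T cells binding vesicles, and their 90th percentile fluorescence all below set limits, cut at about 80% in these data, passing the limit was not always enough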;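 also: values below 100% mean blocked vesicle binding to the CD8+ T cells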
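Assay system: 2C TCR transgenic mouse naive CD8+ T cells, MACS-purified | Read-out: CD8+ gate FL2 mean fluorescence as % of same-row positive control | Signal: High-throughput flow cytometry with anti-B7-1 and anti-CD8 staining | Timing: Binding step 1.5 h, 37 °C, antibody labelling 20 min, ice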
N-glyco inh = increase of ERlucT glycosylation luciferase signal, primary screen, N-linked glycosylation inhibitor project, D54 ERlucT cells, luminescence, set 2; D54 ERlucT glycosylation luciferase reporter, 24 h; percent of 100 nM tunicamycin response; reporter increase, % at 12.5 µM; 360,000 compounds, 0.23% hits;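 active = mean luciferase reporter signal, scaled so untreated is 0 and the glycosylation-blocking control 100, at or above a set limit in every replicate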;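 also: luciferase carries N-glycosylation sites so blocking glycosylation raises the light; 0% = median of neutral control wells and 100% = median of 100 nM tunicamycin wells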
Numbers without * were called inactive; i = inactive; . = no result shown.

SMILES | ALR H2O2 inh | T cell HTS | N-glyco inh
C=CCNC(=O)c1onc(CSc2ccccc2C)c1C(=O)O | 46 | 564 | 0
Cc1cc(N2CCOCC2)nc2ccc(NC(=O)CCC(=O)N3CCN(c4cccc(C(F)(F)F)c4)CC3)cc12 | -21 | 390 | 0
O=S(=O)(c1ccc2c(c1)CCCN2)N1CCCC1 | . | 250 | 0
Cc1nnc(SCC(=O)c2c(N)n(C)c(=O)n(C)c2=O)n1Cc1ccccc1 | -7 | 139 | 0
CCC1(C)OC(=O)N2CCc3c(C)[nH]c4c(C)ccc(c34)C21C (stereo not given) | 98* | 925 | -1
COc1ccc(S(=O)(=O)NC(C)c2ccc3c(c2)OCCO3)cc1 (stereo not given) | . | . | 1
COc1cccc(CNC(=O)c2cccs2)c1 | -1 | 495 | -1
C/C(=N\Nc1cccc2cccnc12)c1ccc[nH]1 | 96* | 385 | -10
O=C(CSc1nc2ccccc2s1)Nc1cc(C(=O)O)cc(C(=O)O)c1 | 99* | 172 | 0
O=C(NNCc1ccc(O)cc1)c1ccccc1Cl | 99* | 502 | -1
COc1ccc2[nH]c(C(=O)N3CCN(c4ccccc4F)CC3)c(C)c2c1 | -25 | 492 | -1
O=C(NCC(c1cccnc1)N1CCN(c2ccc(F)cc2)CC1)C1CCCCC1 (stereo not given) | 98* | 145 | 2
COc1ccc(S(=O)(=O)N2CCC(C(=O)NCC(=O)Nc3c(C)cccc3C)CC2)cc1OC | . | . | -1
CCN(CC)CCn1c2c(c(SCC(=O)Nc3nccs3)nc1=O)CCCC2 | 98* | 811 | -1
CC(C)NC(=O)N1c2ccccc2Sc2ccccc21 | 73 | i | 0
Cc1ccc(NC(=O)N2CCN(C(=O)C3CCCO3)CC2)cc1 (stereo not given) | -3 | 342 | 1
Cc1nnc(SCC(=O)Nc2ccccc2F)n(N)c1=O | -1 | 205 | .
CC1Cc2nc(SCC(=O)Nc3ccc(F)cc3F)n(C)c(=O)c2S1 (stereo not given) | 99* | 226 | 2
COc1ccc2c(c1)[C@@H]1[C@H](CO2)[C@H](c2ccccc2)[C@]2(C)C(=O)NCC(=O)N12 | 4 | 165 | -3
Cc1ccc(CN2C(=O)C(C)Nc3ncnc(N4CCOCC4)c32)cc1 (stereo not given) | 2 | 452 | 1
C/C(=N\NC(=O)c1ccc(Cl)cc1)c1ccc2[nH]ccc2c1 | . | 196 | 4
C(=C\n1nnc2ccccc21)/c1ccc[nH]1 | 25 | 339 | 2
COc1ccc([C@H]2N[C@]3(CCCN(Cc4ccc(C(F)(F)F)cc4)C3=O)[C@H]3C(=O)N(Cc4ccccc4)C(=O)[C@@H]23)cc1 | . | . | -1
CCCCNC(=O)CCC(=O)NNc1nc2ccccc2c2nc(C)nn12 | -3 | 349 | 1
O=C(CC1CCCC1)NCCS(=O)(=O)N1CCN(c2ccc(F)cc2)CC1 | -11 | 468 | 0
SMILES | ALR H2O2 inh | T cell HTS | N-glyco inh
Cc1cc(C(=O)Nc2sccc2C#N)c2ccccc2n1 | -9 | 398 | 6
O=c1c(O[C@@H]2O[C@H](CO)[C@@H](O)[C@H](O)[C@H]2O)c(-c2ccc(O)cc2)oc2cc(O)cc(O)c12 | 94* | 381 | -1
CCOc1cc(C2C(C#N)=C(N)Oc3n[nH]c(-c4ccccc4)c32)ccc1O (stereo not given) | 97* | 248 | 0
c1ccc(CN2CCC3CC2c2c3cccc2N2CCOCC2)cc1 (stereo not given) | . | . | -9
COC(=O)c1cc(-c2c(C)nn(-c3ccccc3)c2C)n[nH]1 | 86* | 382 | 1
Cc1nnc(N2CCCCC2)c2ccccc12 | -8 | 562 | -2
C(=N\N1CCOCC1)/c1cn(-c2ccccc2)nc1-c1ccccc1 | 5 | 267 | 1
C(=NNc1ccc2ccccc2n1)c1ccccn1 | . | . | -19
COc1ccc2nc(C)cc(SCC(=O)N/N=C/c3ccc(O)c(O)c3)c2c1 | 88* | i | -5
O=C(CSc1nc(O)cc(=O)[nH]1)C1CC1 | 86* | 141 | 0
Oc1ccc(N=Nc2cccc(C(F)(F)F)c2)cc1C=Nc1ccc(N2CCOCC2)cc1 | 11 | 0.0* | 11
O=C(Nc1cc(S(=O)(=O)N2CCCCC2)ccc1N1CCOCC1)c1ccc(C(F)(F)F)cc1 | -18 | 324 | -6
Cc1nc2ccccc2n1CC(=O)c1ccc(O)c(O)c1 | 98* | 258 | 1
CC(=O)Nc1nc(C)c(-c2csc(Nc3ccc(O)cc3)n2)s1 | 99* | 303 | -14
CN(C)CCNC(=O)COc1ccc(C23CC4CC(CC(C4)C2)C3)cc1 | -7 | 363 | -3
N#C/C(=N\Nc1ccc(F)cc1)C(=O)C1CC1 | 98* | 434 | 3
O=C(Cn1cnc([N+](=O)[O-])n1)c1ccc(O)c(O)c1 | 94* | 912 | 0
COc1ccc(NC(=O)CN(C)C(=O)CCc2nc3cc(S(=O)(=O)N4CCOCC4)ccc3n2C)cc1 | -2 | 158 | 0
CS(=O)(=O)c1ccc(N)c(SSc2cc(S(C)(=O)=O)ccc2N)c1 | 99* | 346 | 1
CCOC(=O)c1sc(NC(=O)CSc2nc(C)cc(C)n2)c(C#N)c1C | -6 | 410 | 0
CCC(=O)Nc1cccc2cccnc12 | -3 | 148 | 1
COc1cc(NC(=O)CSCc2ccccc2)c(C(=O)O)cc1OC | 76* | 736 | -1
COc1cc(/C=N/NC(=O)c2nonc2C)ccc1O | . | 405 | 0
CCN(CC)CCNC(=O)CCc1c(C)nc2c(c(C)nn2-c2ccc(C)c(C)c2)c1C | 0 | 232 | -6
CCCCCCCSc1ncnc2[nH]ncc12 | . | . | -3
SMILES | ALR H2O2 inh | T cell HTS | N-glyco inh
CC(CC(c1ccccc1)N1CCc2ccccc2C1)=NO (stereo not given) | . | . | -4
COC(=O)[C@@H]1C[C@@]2(O)[C@@H](O)[C@@H](O)[C@@H](O)C[C@H]2N1Cc1cc(OC)cc(OC)c1 | . | 223 | 0
CCCCNC(=O)CC1N=C2c3ccccc3N=C(SCC(=O)Nc3cccc(C)c3)N2C1=O (stereo not given) | 98* | 355 | -5
COc1ccc(S(=O)(=O)N(C)C)cc1NC(=O)CN1CCN(C(=O)C2CC2)CC1 | -4 | 666 | 4
CCOc1ccccc1NC(=O)CCc1nnc2ccc(N3CCC4(CC3)OCCO4)nn12 | -3 | 248 | 2
O=C(Nc1cc(Br)c(O)c(Br)c1)c1cccc(NC(=O)c2ccco2)c1 | 98* | 288 | -1
COC(CNC(=O)C1CCN(S(=O)(=O)c2ccc3nc4c(c(C(=O)O)c3c2)CC(C)CC4)CC1)OC (stereo not given) | -11 | 566 | 1
CCOC(=O)N1CCC(NC(=O)c2cc(S(=O)(=O)N3CCC4(CC3)OCCO4)ccc2F)CC1 | 99* | 183 | 1
Cn1cccc1/C=N/NC(=O)Cc1cccs1 | 2 | 411 | -1
O=C(Cc1ccc(Cl)cc1)N1CCN(c2ccc(F)cc2)CC1 | 65 | 70 | 1
O=c1c(OC2OC(CO)C(O)C(O)C2OC2OC(CO)C(O)C(O)C2OC2OC(CO)C(O)C(O)C2O)c(-c2ccc(O)c(O)c2)oc2cc(O)cc(O)c12 (stereo not given) | 99* | 385 | 0
CCOC(=O)c1c(C)oc2c(F)c(F)c(F)c(F)c2c1=O | -4 | 172 | 31*
CC(OC(=O)Cc1n[nH]c(=O)c2ccccc12)C(=O)Nc1cccc([N+](=O)[O-])c1 (stereo not given) | -7 | 222 | 1

High-throughput results from PubChem BioAssay.
